Data set [1] concerns the target T1, Monoacylglycerol lipase ABHD6 (Rattus norvegicus) (UniProt Q5XI64).
T1 sequence (whole entry): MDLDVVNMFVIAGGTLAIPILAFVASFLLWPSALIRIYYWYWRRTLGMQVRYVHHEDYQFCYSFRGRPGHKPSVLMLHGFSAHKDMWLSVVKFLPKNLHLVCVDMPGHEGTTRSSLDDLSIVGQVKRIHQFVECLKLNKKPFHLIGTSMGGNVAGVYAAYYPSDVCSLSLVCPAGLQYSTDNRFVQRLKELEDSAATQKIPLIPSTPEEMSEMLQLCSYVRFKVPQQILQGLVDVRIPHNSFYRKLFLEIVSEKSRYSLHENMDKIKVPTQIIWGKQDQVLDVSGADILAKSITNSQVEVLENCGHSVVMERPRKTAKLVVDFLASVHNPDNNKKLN
The data set is described as follows: Inhibition of ABHD6 in rat brain membrane homogenates at 0.001 to 10 uM preincubated for 30 mins followed by FP-Rh addition after 30 mins by gel-based ABPP assay. In kind it is cell membranes.

Data set [2] addresses T2, Monoacylglycerol lipase ABHD6 (Mus musculus) (UniProt Q8R2Y0).
T2 sequence (whole entry): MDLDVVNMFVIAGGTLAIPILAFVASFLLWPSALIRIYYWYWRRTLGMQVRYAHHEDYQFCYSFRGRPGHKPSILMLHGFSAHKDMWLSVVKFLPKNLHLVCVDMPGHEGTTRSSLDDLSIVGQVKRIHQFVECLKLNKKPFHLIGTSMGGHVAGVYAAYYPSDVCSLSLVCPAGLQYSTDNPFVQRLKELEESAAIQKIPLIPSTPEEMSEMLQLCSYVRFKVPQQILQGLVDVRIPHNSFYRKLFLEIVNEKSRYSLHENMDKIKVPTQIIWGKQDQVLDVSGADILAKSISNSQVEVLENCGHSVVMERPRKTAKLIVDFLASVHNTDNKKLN
In words: Inhibition of ABHD6 in mouse brain membrane homogenates at 0.001 to 10 uM preincubated for 30 mins followed by FP-Rh addition after 30 mins by gel-based ABPP assay. In kind it is cell membranes.

Data set [3] can be described thus: Half life in Beagle dog at 1 mg/kg, iv by LC-MS analysis. In kind it is ADME, organism-based, Canis lupus familiaris. The note with it: in vivo. The essentials:
(§1)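 Male beagle dogs (n = 3 per route), 10–12 months old, were dosed at 1 mg/kg iv or po in PEG400/ethanol/PBS (7/2/1), fasted overnight to 2 h post-dose. Peripheral venous blood was sampled to 24 h into K2EDTA and plasma frozen at −80 °C. Plasma was quantified by HPLC-MS/MS, with noncompartmental analysis.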

A short description of data set [4]: Oral bioavailability in Beagle dog at 1 mg/kg by LC-MS analysis. In kind it is ADME, organism-based, Canis lupus familiaris. The settings on record: in vivo. The essentials:
as §1

Another data set concerns the target T3, Cytochrome P450 1A2 (Homo sapiens, UniProt P05177).
T3 sequence (P05177 whole entry): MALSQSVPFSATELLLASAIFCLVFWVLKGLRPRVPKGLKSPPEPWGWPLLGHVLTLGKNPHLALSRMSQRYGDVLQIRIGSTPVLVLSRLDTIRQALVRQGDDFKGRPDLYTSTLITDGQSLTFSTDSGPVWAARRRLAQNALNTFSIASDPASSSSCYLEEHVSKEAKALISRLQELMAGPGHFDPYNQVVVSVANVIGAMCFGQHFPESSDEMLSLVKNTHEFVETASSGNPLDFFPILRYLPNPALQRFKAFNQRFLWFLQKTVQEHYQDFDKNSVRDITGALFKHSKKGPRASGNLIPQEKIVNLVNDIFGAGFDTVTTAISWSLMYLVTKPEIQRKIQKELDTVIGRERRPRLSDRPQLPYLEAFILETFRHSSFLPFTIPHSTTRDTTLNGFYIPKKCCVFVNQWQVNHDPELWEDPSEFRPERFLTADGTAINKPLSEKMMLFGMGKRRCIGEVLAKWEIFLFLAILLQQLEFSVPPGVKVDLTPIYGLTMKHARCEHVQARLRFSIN
The data set is described as follows: Inhibition of recombinant human CYP1A2. In kind it is ADME.

Another data set deals with Mus musculus. In words: In vivo inhibition of MGLL in po dosed ICR mouse brain measured 4 hrs post dose in presence of FP-Rh probe by gel-based ABPP assay. In kind it is functional. A digest of the protocol: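 Male ICR mice, 6–12 weeks old, single oral gavage 0.5–32 mg/kg in PEG400:ethanol:PBS (7/2/1), 5 mL/kg, n = 3. Killed at 4 h; one brain hemisphere for gel-based ABPP with FP-Rh (MGLL band quantified), the other for 2-AG by LC-MS/MS.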

Data set [5] has as its system Rattus norvegicus. In words: Antinociceptive activity in po dosed Sprague-Dawley rat brain assessed as inhibition of MGLL activity measured after 4 hrs post dose in presence of FP-Rh probe by gel-based ABPP assay. In kind it is functional. A digest of the protocol: (§2)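 Male Sprague Dawley rats, 6–12 weeks old, given single oral doses (0.03–10 mg/kg) in 0.5% methylcellulose at 5 mL/kg. Brains were taken 4 h post-dose and forebrain sections excised from one hemisphere. Brain proteome was labeled with FP-Rh (1 µM, 30 min) and analyzed by SDS-PAGE with in-gel fluorescence. Band intensity was normalized to vehicle.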

Data set [6] relates to Rattus norvegicus. The data set is described as follows: Antinociceptive activity in po dosed Sprague-Dawley rat brain assessed as inhibition of ABHD6 activity measured after 4 hrs post dose in presence of FP-Rh probe by gel-based ABPP assay. In kind it is functional. A digest of the protocol: as §2
The test system of data set [7] is Rattus norvegicus. In words: Antinociceptive activity in Sprague-Dawley rat assessed as reduction in formalin-evoked paw licking duration at 3 mg/kg, po administered 4 hrs prior to formalin challenge and measured between 0 to 15 mins post formalin challenge. The class given is functional, organism-based.
The test system of data set [8] is Rattus norvegicus. The data set is described as follows: Antinociceptive activity in Sprague-Dawley rat assessed as reduction in formalin-evoked paw licking duration at 3 mg/kg, po administered 4 hrs prior to formalin challenge and measured between 10 to 30 mins post formalin challenge. The class given is functional, organism-based.
Data set [9] deals with ATP-dependent translocase ABCB1 (Homo sapiens, UniProt P08183). In words: Inhibition of P-gp (unknown origin) at 10 uM. In kind it is ADME.
Sequence of ATP-dependent translocase ABCB1 (P08183 whole entry): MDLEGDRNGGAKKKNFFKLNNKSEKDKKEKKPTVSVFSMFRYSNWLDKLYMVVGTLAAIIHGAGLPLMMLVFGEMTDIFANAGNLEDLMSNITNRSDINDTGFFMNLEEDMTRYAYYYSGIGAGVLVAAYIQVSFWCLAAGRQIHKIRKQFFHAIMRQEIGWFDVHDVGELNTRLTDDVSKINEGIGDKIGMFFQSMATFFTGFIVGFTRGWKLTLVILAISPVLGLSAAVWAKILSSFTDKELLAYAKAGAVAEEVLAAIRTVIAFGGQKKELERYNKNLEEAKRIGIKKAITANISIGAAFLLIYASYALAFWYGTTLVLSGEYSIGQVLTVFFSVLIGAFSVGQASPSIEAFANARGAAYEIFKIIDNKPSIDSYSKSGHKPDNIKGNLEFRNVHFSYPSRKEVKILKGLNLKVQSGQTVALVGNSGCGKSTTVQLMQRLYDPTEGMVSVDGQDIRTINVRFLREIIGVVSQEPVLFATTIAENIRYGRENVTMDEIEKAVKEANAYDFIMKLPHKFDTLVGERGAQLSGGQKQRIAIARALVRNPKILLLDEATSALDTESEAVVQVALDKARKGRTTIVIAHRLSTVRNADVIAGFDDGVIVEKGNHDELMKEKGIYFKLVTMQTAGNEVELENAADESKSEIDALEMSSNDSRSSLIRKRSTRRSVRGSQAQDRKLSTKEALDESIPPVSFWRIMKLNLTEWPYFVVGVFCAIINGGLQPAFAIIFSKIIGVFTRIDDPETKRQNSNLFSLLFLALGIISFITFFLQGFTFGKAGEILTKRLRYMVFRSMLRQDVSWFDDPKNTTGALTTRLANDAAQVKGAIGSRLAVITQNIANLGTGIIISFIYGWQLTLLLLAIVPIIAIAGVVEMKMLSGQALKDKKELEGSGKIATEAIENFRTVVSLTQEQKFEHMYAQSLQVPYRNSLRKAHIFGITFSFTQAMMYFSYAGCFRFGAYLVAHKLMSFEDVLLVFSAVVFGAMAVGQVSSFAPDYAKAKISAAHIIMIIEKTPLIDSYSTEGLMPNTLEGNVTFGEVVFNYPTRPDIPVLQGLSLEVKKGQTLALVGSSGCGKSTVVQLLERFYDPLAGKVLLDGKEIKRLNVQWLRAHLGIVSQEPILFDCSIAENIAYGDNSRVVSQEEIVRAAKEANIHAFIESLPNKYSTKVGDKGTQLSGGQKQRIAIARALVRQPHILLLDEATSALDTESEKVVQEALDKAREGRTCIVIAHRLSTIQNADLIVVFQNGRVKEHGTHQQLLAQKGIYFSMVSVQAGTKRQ

The structures appear in SMILES notation. Active and inactive are the calls of the source.

By half-life is commonly meant the time needed for the level to fall by half in the phase considered. Usually bioavailability stands for the share of a dose that reaches the circulation, judged against a reference dose that is usually intravenous. Low readings indicate poor availability, high ones good availability. One may read the IC50 as the concentration at which inhibition is half-maximal. Broadly, the ED50 is the dose at which the effect has come halfway, by size or by number of responders. In the case of `O=C(OC(C(F)(F)F)C(F)(F)F)N1CCN(Cc2ccc(C(F)(F)F)cc2N2CCCC2)CC1` [ELCUBRAGISTAT], the inhibition result in data set [1] and in data set [2] was “Active” throughout. In addition, the half-life in data set [3] is 6.1 h. Further, in data set [4], the bioavailability was found to be 57%. Further, the IC50 at Cytochrome P450 1A2 is above 50 µM. Also, the ED50 in the data set with Mus musculus was 1.4 mg/kg; in the data set on Rattus norvegicus [5] it was 0.5 mg/kg; in the data set on Rattus norvegicus [6] it was 2.9 mg/kg. The inhibition entry in the data set on Mus musculus was “Dose-dependent effect”. In addition, the result in the data set on Rattus norvegicus [7] and in the data set with Rattus norvegicus [8] was Active. In addition, the “inhibition (INH)” value in data set [9] was “Not Active”.

For the origin of these results see ChEMBL document CHEMBL4308843, “Identification of ABX-1431, a Selective Inhibitor of Monoacylglycerol Lipase and Clinical Candidate for Treatment of Neurological Disorders” (J Med Chem, 2018).
